Data: ChEMBL document CHEMBL5390224, “Design, synthesis, and biological evaluation of a novel series of 1,2,4-oxadiazole inhibitors of SLACK potassium channels: Identification of in vitro tool VU0935685” (Bioorg Med Chem, 2023)
Activity calls are given as the source filed them. The calls are words filed in the database; no cut-off is given here.

Legend:
[1] = target: T1, Potassium channel subfamily T member 2 (Homo sapiens, UniProt Q6UVM3); test: Inhibition of SLICK (unknown origin) expressed in HEK293 cells by thallium flux assay; type: cell-based
T1 sequence (Q6UVM3 whole entry): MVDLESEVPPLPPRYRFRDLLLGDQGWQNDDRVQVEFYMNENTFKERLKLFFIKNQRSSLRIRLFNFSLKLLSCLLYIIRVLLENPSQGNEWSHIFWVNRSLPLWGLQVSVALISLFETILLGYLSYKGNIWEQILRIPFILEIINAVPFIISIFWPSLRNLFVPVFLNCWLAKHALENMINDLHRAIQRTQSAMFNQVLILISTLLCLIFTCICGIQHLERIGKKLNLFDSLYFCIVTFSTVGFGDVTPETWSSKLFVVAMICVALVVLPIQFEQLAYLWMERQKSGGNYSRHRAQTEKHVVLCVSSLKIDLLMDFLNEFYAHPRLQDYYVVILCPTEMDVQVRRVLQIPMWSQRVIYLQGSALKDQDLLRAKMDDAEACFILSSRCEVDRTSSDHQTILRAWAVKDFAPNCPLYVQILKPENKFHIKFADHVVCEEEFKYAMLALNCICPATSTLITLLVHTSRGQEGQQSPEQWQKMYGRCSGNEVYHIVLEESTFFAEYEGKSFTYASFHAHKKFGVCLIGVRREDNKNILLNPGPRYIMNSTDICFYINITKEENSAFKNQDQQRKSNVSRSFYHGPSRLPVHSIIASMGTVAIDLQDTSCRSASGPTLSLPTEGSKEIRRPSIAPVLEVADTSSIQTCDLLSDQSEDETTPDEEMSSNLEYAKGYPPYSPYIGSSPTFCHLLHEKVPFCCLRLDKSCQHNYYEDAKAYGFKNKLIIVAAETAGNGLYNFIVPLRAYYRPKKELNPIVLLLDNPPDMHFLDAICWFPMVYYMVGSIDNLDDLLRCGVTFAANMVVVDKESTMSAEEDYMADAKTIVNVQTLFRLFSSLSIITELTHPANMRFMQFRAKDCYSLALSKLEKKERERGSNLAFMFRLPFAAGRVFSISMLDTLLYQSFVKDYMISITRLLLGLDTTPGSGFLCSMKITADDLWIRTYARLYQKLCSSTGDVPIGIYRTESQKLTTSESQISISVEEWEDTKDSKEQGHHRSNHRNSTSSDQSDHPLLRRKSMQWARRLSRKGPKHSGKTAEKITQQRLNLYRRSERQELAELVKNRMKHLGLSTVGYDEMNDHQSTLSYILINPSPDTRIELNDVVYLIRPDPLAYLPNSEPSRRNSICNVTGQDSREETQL

[2] = system: HEK293; test: Inhibition of wild-type human SLACK expressed in HEK293 cells assessed as efficacy at 30 uM by thallium flux assay relative to control; type: cell-based
Procedure, shortened: (§1)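 Stable monoclonal HEK293 lines (WT or A934T SLACK) plated 20,000 cells/well; loaded 1 h at room temperature with Thallo-AM dye, 1.25 mM probenecid, masking dye, 0.3% Pluronic F-127 in buffer with 2.7 mM RbCl, pH 7.3. Compound preincubated 120 s, then Tl2SO4 stimulus (2.5 mM); fluorescence read 120 s. Concentration–response 1.5 nM–30 μM in half-log steps, ≥3 replicate wells.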

[3] = target: Calcium-activated potassium channel subunit alpha-1 (Homo sapiens) (UniProt Q12791); test: Inhibition of Maxi-K (unknown origin) expressed in HEK293 cells by thallium flux assay; type: cell-based
[4] = Metabolic stability in mouse liver microsomes assessed as compound remaining measured after 10 min in presence of NADPH; type: ADME, Microsome
Procedure, shortened: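 Mouse liver microsomes (0.5 mg/mL) with compound (5 μM) preincubated 5 min at 37 °C in 100 mM potassium phosphate, pH 7.4. Reaction started with NADPH (1 mM) plus MgCl2 (3 mM). Samples at 0 and 10 min quenched in cold acetonitrile with internal standard; percent remaining by LC/MS/MS.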

[5] = Plasma protein binding in mouse assessed as unbound fraction by equilibrium dialysis method; type: ADME, cell-free
Procedure, shortened: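 Equilibrium dialysis, 12–14 K MWCO cellulose membrane: plasma spiked to 5 μM final versus 25 mM phosphate buffer pH 7.4, 6 h at 37 °C, shaking 200 rpm. Both sides matrix-matched, acetonitrile extraction with internal standard, LC/MS/MS quantitation. Triplicate.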

[6] = system: CHO; test: Inhibition of wild-type human SLACK expressed in CHO cells assessed as efficacy at 30 uM by whole cell voltage clamp electrophysiology assay; type: cell-based; settings: Cricetulus griseus
[7] = system: HEK293; test: Inhibition of human SLACK A934T mutant expressed in HEK293 cells assessed as efficacy at 30 uM by thallium flux assay relative to control; type: cell-based; procedure, shortened: as §1
[8] = target: T2, Potassium channel subfamily T member 2 (Homo sapiens) (UniProt Q6UVM3); test: Inhibition of SLICK (unknown origin) expressed in HEK293 cells assessed as efficacy at 30 uM by thallium flux assay relative to control; type: cell-based
T2 sequence (whole entry): T1 sequence (Q6UVM3 whole entry)

[9] = Inhibition of human SLACK A934T mutant expressed in HEK293 cells by thallium flux assay; type: cell-based; procedure, shortened: as §1
[10] = Inhibition of wild-type human SLACK expressed in CHO cells by whole cell voltage clamp electrophysiology assay; type: cell-based; settings: Cricetulus griseus
Procedure, shortened: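 Automated whole-cell patch clamp at room temperature. External (mM): NaCl 105, KCl 4, MgCl2 1, CaCl2 5, HEPES 10, NMDG-Cl 40, pH 7.4. Internal: NaCl 70, KF 70, KCl 10, EGTA 5, HEPES 5, pH 7.2. Concentrations 0.125–30 μM in half-log steps, ≥3 cells per series.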

[11] = target: Calcium-activated potassium channel subunit alpha-1 (Homo sapiens) (UniProt Q12791); test: Inhibition of Maxi-K (unknown origin) expressed in HEK293 cells assessed as efficacy at 30 uM by thallium flux assay relative to control; type: cell-based
[12] = Inhibition of wild-type human SLACK expressed in HEK293 cells by thallium flux assay; type: cell-based; procedure, shortened: as §1

Sequence of Calcium-activated potassium channel subunit alpha-1 (Homo sapiens) (Q12791 whole entry): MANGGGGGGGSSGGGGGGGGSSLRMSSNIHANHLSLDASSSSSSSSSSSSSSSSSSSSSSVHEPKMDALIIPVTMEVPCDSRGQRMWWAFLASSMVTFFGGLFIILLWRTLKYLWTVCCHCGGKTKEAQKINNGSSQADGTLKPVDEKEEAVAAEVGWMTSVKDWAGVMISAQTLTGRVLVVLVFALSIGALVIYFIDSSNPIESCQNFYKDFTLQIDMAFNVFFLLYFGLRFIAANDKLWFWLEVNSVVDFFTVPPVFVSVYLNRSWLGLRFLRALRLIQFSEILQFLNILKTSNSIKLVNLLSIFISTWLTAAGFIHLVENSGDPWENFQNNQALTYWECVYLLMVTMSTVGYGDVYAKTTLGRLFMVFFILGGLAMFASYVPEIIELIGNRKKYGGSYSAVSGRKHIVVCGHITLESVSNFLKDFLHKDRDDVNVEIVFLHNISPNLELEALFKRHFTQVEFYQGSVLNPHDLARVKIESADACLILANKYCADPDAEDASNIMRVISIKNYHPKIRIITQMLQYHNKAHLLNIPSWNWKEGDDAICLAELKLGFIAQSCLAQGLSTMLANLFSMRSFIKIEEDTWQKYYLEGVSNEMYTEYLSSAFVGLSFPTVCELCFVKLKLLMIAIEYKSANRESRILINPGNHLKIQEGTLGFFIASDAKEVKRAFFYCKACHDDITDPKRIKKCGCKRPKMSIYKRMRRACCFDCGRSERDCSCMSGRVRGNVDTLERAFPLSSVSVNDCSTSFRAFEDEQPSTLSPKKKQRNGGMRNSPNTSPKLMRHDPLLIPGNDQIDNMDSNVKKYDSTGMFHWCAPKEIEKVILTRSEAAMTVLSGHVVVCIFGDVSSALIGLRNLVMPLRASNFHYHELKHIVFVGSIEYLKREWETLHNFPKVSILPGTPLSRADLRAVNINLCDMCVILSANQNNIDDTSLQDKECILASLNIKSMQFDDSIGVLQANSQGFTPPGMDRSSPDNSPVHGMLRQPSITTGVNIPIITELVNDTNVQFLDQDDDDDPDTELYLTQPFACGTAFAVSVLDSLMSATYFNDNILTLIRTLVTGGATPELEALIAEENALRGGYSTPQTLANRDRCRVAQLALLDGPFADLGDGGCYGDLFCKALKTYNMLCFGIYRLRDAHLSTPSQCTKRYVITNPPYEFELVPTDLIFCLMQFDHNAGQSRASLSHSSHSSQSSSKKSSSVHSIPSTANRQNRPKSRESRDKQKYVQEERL

| Compound | IC50 [1] | Efficacy [2] | inhibition [3] | Activity [4] | Fu [5] | Efficacy [6] | Efficacy [7] | Efficacy [8] | IC50 [9] | IC50 [10] | Efficacy [11] | IC50 [12] | Efficacy ([2]; tested as the 2H-labelled form) | inhibition ([3]; tested as the 2H-labelled form) | Efficacy ([6]; tested as the 2H-labelled form) | Efficacy ([7]; tested as the 2H-labelled form) | Efficacy ([8]; tested as the 2H-labelled form) | Efficacy ([11]; tested as the 2H-labelled form) |
| --- | --- | --- | --- | --- | --- | --- | --- | --- | --- | --- | --- | --- | --- | --- | --- | --- | --- | --- |
| O=S(=O)(c1ccccc1OCC(F)(F)F)N1CC(c2nc(-c3ccc(F)cc3)no2)C1 | > 10 µM | 91% | inactive | 57% | 0.012 | 100% | 72% | 27% | 2.5 µM | 1.76 µM | inactive |  |  |  |  |  |  |  |
| CCOc1ccccc1S(=O)(=O)N1CC(c2nc(-c3ccc(F)s3)no2)C1 | > 10 µM | 105% | inactive | < 10% | 0.024 | 100% | 103% | 65% | 0.97 µM | 0.7 µM | inactive |  |  |  |  |  |  |  |
| CCOc1ccccc1S(=O)(=O)N1CC[C@@H](c2nc(-c3ccc(F)cc3)no2)C1 |  | 31% |  |  |  |  |  |  |  |  |  | > 10 µM |  |  |  |  |  |  |
| CCOc1ccccc1S(=O)(=O)N1CCC(c2nc(-c3ccc(F)cc3)no2)CC1 | > 10 µM | 105% | inactive | 21% | < 0.01 | 100% | 129% | 35% | 4.3 µM | 1.76 µM | inactive |  |  |  |  |  |  |  |
| CCOc1ccccc1S(=O)(=O)N1CC(c2nc(-c3ccc(F)cc3Cl)no2)C1 | > 10 µM | 95% | inactive | 59% | 0.014 | 100% | 95% | 44% | 2 µM | 0.43 µM | inactive | 2.1 µM |  |  |  |  |  |  |
| CCOc1ccccc1S(=O)(=O)N1CC(c2nc(-c3ccc(Cl)cc3F)no2)C1 |  | 99% |  |  |  |  |  |  |  |  |  | 7.2 µM |  |  |  |  |  |  |
| CCOc1ccccc1S(=O)(=O)N1CC(c2nc(-c3ccc(F)cc3F)no2)C1 |  | 93% |  |  |  |  |  |  |  |  |  | 6.5 µM |  |  |  |  |  |  |
| CCOc1ccccc1S(=O)(=O)N1CC[C@H](c2nc(-c3ccc(F)cc3)no2)C1 |  | 63% |  |  |  |  |  |  |  |  |  | > 10 µM |  |  |  |  |  |  |
| CC(C)Oc1ccccc1S(=O)(=O)N1CC(c2nc(-c3ccsc3)no2)C1 | > 10 µM | 103% | inactive | < 10% | < 0.01 | 101% | 109% | 47% | 1.1 µM | 1.09 µM | inactive |  |  |  |  |  |  |  |
| O=S(=O)(c1cccc2c1OCCC2)N1CC(c2nc(-c3ccc(F)cc3)no2)C1 | > 10 µM | 93% | inactive | 19% | < 0.01 | 100% | 104% | 55% | 2.6 µM | 1.63 µM | inactive |  |  |  |  |  |  |  |
| CCOc1ccccc1S(=O)(=O)N1CC(c2nc(-c3cccs3)no2)C1 |  | 99% |  |  |  |  |  |  |  |  |  | 6.9 µM |  |  |  |  |  |  |
| CCOc1ccccc1S(=O)(=O)N1CC(c2nc(-c3cnsc3)no2)C1 |  | 106% |  |  |  |  |  |  |  |  |  | 6.6 µM |  |  |  |  |  |  |
| [2H]C([2H])([2H])C([2H])([2H])Oc1ccccc1S(=O)(=O)N1CC(c2nc(-c3ccc(F)cc3)no2)C1 | > 10 µM |  |  | 63% | 0.012 |  |  |  | 2.3 µM | 1.04 µM |  | 5.4 µM |  |  |  |  |  |  |
| CCCOc1ccccc1S(=O)(=O)N1CC(c2nc(-c3ccsc3)no2)C1 |  | 87% |  |  |  |  |  |  |  |  |  | 2.6 µM |  |  |  |  |  |  |
| O=S(=O)(c1cccc2cccnc12)N1CC(c2nc(-c3ccc(F)cc3)no2)C1 | 5.9 µM | 98% | inactive | 71% | 0.014 | 100% | 112% | 56% | 1.5 µM | 1.58 µM | inactive |  |  |  |  |  |  |  |
| CCOc1ccccc1S(=O)(=O)N1CC(c2nc(-c3ccc(C(F)(F)F)cc3)no2)C1 |  | 95% |  |  |  |  |  |  |  |  |  | 3.8 µM |  |  |  |  |  |  |
| CCOc1ccccc1S(=O)(=O)N1CC(c2nc(-c3ccc(F)cc3)no2)C1 | 2.3 µM | 105% | inactive | 58% | 0.012 | 101% | 110% | 50% | 1 µM | 1 µM | inactive | 3.2 µM | 100% | inactive | 101% | 83% | 55% | inactive |
